Results as given in ChEMBL document CHEMBL1144182, “Antimicrobial and cytotoxic arylazoenamines. Part III: antiviral activity of selected classes of arylazoenamines” (Bioorg Med Chem, 2008).
Active and inactive are the calls of the source. No rule for the calls is given here.

Experiments:
Human alphaherpesvirus 1 = assay: Antiviral activity against HSV1 infected in Vero76 cells assessed as reduction in virus plaque formation after 4 days by MTT assay; assay type: functional, organism-based; settings: Human alphaherpesvirus 1, Vero 76, 96 h
[1] = Cytotoxicity against mock-infected MDBK cells assessed as reduction in cell viability after 96 hrs by MTT assay; assay type: cell-based, Bos taurus; settings: cattle
How it was run: (§1)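 Cytotoxicity run in parallel with the antiviral assays. MDBK seeded at 6 × 10^5 and BHK at 1 × 10^6 cells/mL in maintenance medium with or without serial compound dilutions. Incubated 48–96 h at 37 °C, 5% CO2, then viability read by MTT. CC50 is the concentration reducing mock-infected cell viability by 50%.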

[2] = test system: Vesicular stomatitis virus; assay: Antiviral activity against VSV infected in Vero76 cells assessed as reduction in virus plaque formation after 4 days by MTT assay; assay type: functional, organism-based; settings: Vero 76
[3] = Cytotoxicity against mock-infected human MT4 cells assessed as reduction in cell viability after 96 hrs by MTT assay; assay type: cell-based
How it was run: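 Exponentially growing MT-4 cells seeded at 1 × 10^5 cells/mL in RPMI-1640 with 10% FCS, penicillin and streptomycin, with or without serial compound dilutions. Incubated at 37 °C, 5% CO2; viability read by MTT after 96 h. CC50 is the concentration reducing mock-infected cell viability by 50%.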

Coxsackievirus B2 = assay: Antiviral activity against CVB2 infected in Vero76 cells assessed as reduction in virus plaque formation after 4 days by MTT assay; assay type: functional, organism-based; settings: Enterovirus B, Vero 76, 96 h
[4] = Cytotoxicity against mock-infected african green monkey Vero76 cells assessed as reduction in cell viability after 96 hrs by MTT assay; assay type: cell-based, Vero; settings: chlorocebus sabaeus
[5] = test system: Human immunodeficiency virus 1; assay: Antiviral activity against HIV1 infected in MT4 cells assessed as virus-induced cytopathogenicity after 4 days; assay type: functional, organism-based
[6] = Cytotoxicity against mock-infected BHK cells assessed as reduction in cell viability after 96 hrs by MTT assay; assay type: cell-based, Mesocricetus auratus; settings: hamster; how it was run: as §1
Yellow fever virus = assay: Antiviral activity against YFV infected in BHK21 cells assessed as protection against virus-induced cytopathogenicity after 4 days by MTT assay; assay type: functional, organism-based; settings: BHK-21, 96 h
How it was run: (§2)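 MDBK (BVDV) or BHK-21 (YFV) cells were seeded at 3 × 10^4 or 5 × 10^4 cells/well respectively and grown overnight to confluent monolayers at 37 °C in 5% CO2. Monolayers were infected at m.o.i. 0.01 in serum-free medium. After 1 h, MEM Earle's with 1% FCS was added, with or without serial compound dilutions. After 3–4 days at 37 °C, viability was read by MTT. EC50 was taken as 50% protection from virus-induced cytopathogenicity.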

[7] = test system: Respiratory syncytial virus; assay: Antiviral activity against RSV infected in Vero76 cells assessed as reduction in virus plaque formation after 4 days by MTT assay; assay type: functional, organism-based; settings: human respiratory syncytial virus, Vero 76, 96 h
Poliovirus 1 = assay: Antiviral activity against Sb1 virus infected in Vero76 cells assessed as reduction in virus plaque formation after 4 days by MTT assay; assay type: functional, organism-based; settings: Enterovirus C, Sabin, Vero 76, 96 h
Vaccinia virus = assay: Antiviral activity against VV infected in Vero76 cells assessed as reduction in virus plaque formation after 4 days by MTT assay; assay type: functional, organism-based; settings: Orthopoxvirus vaccinia; Vero 76
[8] = test system: Bovine viral diarrhea virus 1; assay: Antiviral activity against BVDV infected in MDBK cells assessed as protection against virus-induced cytopathogenicity after 4 days by MTT assay; assay type: functional, organism-based; settings: Bovine viral diarrhea virus isolates and strains, 96 h; how it was run: as §2

Structure (SMILES) | EC50 (Human alphaherpesvirus 1) [µM] | CC50 at 96 h [1] [µM] | Activity [2] | CC50 at 96 h [3] [µM] | EC50 (Coxsackievirus B2) [µM] | CC50 at 96 h [4] [µM] | Activity [5] | CC50 at 96 h [6] [µM] | EC50 (Yellow fever virus) [µM] | EC50 [7] [µM] | EC50 (Poliovirus 1) [µM] | Activity (Vaccinia virus) | EC50 [8] [µM]
FC(F)(F)c1cc(/N=N\C2=C3CCCN3CCC2)ccc1Cl | 33 | 21 | inactive | 30 | 9 | 100 | inactive | 51 | > 51 | > 100 | 12 | inactive | > 21
CN1CCC/C1=C\N=N\c1ccc(F)c(C(F)(F)F)c1 | 60 | > 100 | inactive | 11 | 71 | > 100 | inactive | 41 | > 41 | > 100 | > 100 | inactive | 100
C(=C\N1CCCC1)/N=N/c1ccccc1 | – | 63 | inactive | 8 | 4 | 70 | inactive | 82 | > 82 | 30 | > 70 | inactive | > 63
Fc1ccc(N2CCN(/C=C/N=N/c3ccccc3)CC2)cc1 | – | 13 | inactive | 17 | 5 | 35 | inactive | 50 | 20 | 9 | > 35 | inactive | > 13
CN1/C(=C\N=N\c2ccccc2)C(C)(C)c2ccccc21.[O-][Cl+3]([O-])([O-])O | – | 20 | inactive | 30 | > 73 | 73 | inactive | 47 | > 47 | > 73 | > 73 | inactive | > 20
CN1C=C(/N=N/c2ccc(F)cc2)CCC1 | – | 48 | inactive | ≥ 100 | 53 | 77 | inactive | 90 | > 90 | 30 | > 77 | inactive | > 48
CN1CCC/C1=C\N=N\c1ccccc1 | – | > 100 | inactive | > 100 | 19 | 82 | inactive | > 100 | > 100 | 20 | > 82 | inactive | 10
Clc1ccc(/N=N/C=C/N2CCCC2)cc1 | – | 30 | inactive | 61 | 4 | 22 | inactive | > 100 | 46 | > 22 | > 22 | inactive | > 30
CN1CCC/C1=C\N=N\c1c(F)c(F)c(F)c(F)c1F | – | > 100 | inactive | 8 | > 100 | > 100 | inactive | > 100 | > 100 | 75 | > 100 | inactive | > 100
CN1CCC/C1=C\N=N\c1cccc(Br)c1 | – | 52 | inactive | 55 | 16 | 80 | inactive | 41 | 7 | > 80 | > 80 | inactive | 9
CN1CCC/C1=C\N=N\c1ccc(Cl)cc1 | – | 85 | inactive | > 100 | 24 | 92 | inactive | 55 | > 55 | 20 | > 92 | inactive | 21
CN1C=C(/N=N/c2ccc(F)c(C(F)(F)F)c2)CCC1 | – | > 100 | inactive | > 100 | 35 | 70 | inactive | 80 | > 80 | > 70 | > 70 | inactive | > 100
CN1C=C(/N=N/c2ccccc2)CCC1 | – | > 100 | inactive | > 100 | > 100 | ≥ 100 | inactive | > 100 | > 100 | 75 | > 100 | inactive | > 100
CN1C=C(/N=N/c2cccc(Cl)c2)CCC1 | – | 87 | inactive | > 100 | 34 | 75 | inactive | 85 | > 85 | 40 | > 75 | inactive | 12
CN1C=C(/N=N/c2cccc3ccccc23)CCC1 | – | > 100 | inactive | > 100 | 76 | ≥ 100 | inactive | > 100 | > 100 | > 100 | > 100 | inactive | 5
FC(F)(F)c1cccc(N2CCN(/C=C/N=N/c3ccccc3)CC2)c1 | – | 9 | inactive | 30 | > 11 | 11 | inactive | 43 | 9 | 4 | > 11 | inactive | > 9
FC(F)(F)c1cc(/N=N\C2=C3CCCCN3CCC2)cc(C(F)(F)F)c1 | – | 31 | inactive | 34 | 41 | 100 | inactive | 19 | > 19 | > 100 | > 100 | inactive | > 31
Clc1cccc(/N=N\C2=C3CCCCN3CCC2)c1 | – | 20 | inactive | 16 | 22 | 60 | inactive | 46 | > 46 | 18 | > 60 | inactive | > 20
CN1C=C(/N=N/c2ccc(Br)c(C(F)(F)F)c2)CCC1 | – | > 100 | inactive | 50 | 40 | 80 | inactive | > 100 | > 100 | > 80 | > 80 | inactive | 40
